# Assay results taken from the RNAGym collection of RNA variant scans (doi:10.1002/anie.201605470).
# B1: Osa-1-4 twister ribozyme (parent)
# chain: CCGCCUAACACUGCCAAUGCCGGUCCCAAGCCCGGAUAAAAGUGGAGGGGGCGG
# Variants of: B1
# Assay: self-cleavage, relative activity (ratio to wild type); higher = more cleavage; co-transcriptional
# How it was run: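 Values are relative activity: the fraction cleaved, normalised to wild type. A doped DNA template for a 54-nucleotide twister ribozyme from Oryza sativa had 97 % wild-type base and 1 % of each other base at the 48 positions downstream of the cleavage site. The RNA was transcribed in vitro for 2 h at 37 °C so that it could cleave itself co-transcriptionally, then sequenced deeply, with cleavage status scored from the presence or absence of upstream sequence in reads.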
row,Variant,self-cleavage
1,C11G U18G,0.54
2,C11G U18A,0.52
3,C11G U18C,0.24
4,C11U C15U,0.13
5,C11U C15A,0.21
6,C11U C15G,0.19
7,C11G G30A,0.03
8,C11G G30U,0.02
9,C11G G30C,0.04
10,C11G G13A,0.06
11,C11G G13C,0.02
12,C11G G13U,0.03
13,C11U G44A,0.8
14,C11U G44U,0.67
15,C11U G44C,0.84
16,C11A U18G,0.64
17,C11A U18C,0.43
18,C11A U18A,0.67
19,C11A C9U,0.4
20,C11A C9G,0.19
21,C11A C9A,0.33
22,C11U G22C,0.04
23,C11U G22U,0.22
24,C11U G22A,0.59

row,Variant,self-cleavage
1,C11G C9U,0.07
2,C11G C9G,0.19
3,C11G C9A,0.09
4,C11G C27A,0.07
5,C11G C27G,0.03
6,C11G C27U,0.06
7,C11A C32U,0.06
8,C11A C32G,0.07
9,C11A C32A,0.06
10,C11G U43G,0.05
11,C11G U43A,0.15
12,C11G U43C,0.08
13,C11U G19U,0.1
14,C11U G19A,0.23
15,C11U G19C,0.07
16,C11G C14U,0.13
17,C11G C14A,0.05
18,C11G C14G,0.06
19,C11A G42U,0.73
20,C11A G42A,0.76
21,C11A G42C,0.83
22,C11A G49U,0.07
23,C11A G49A,0.06
24,C11A G49C,0.06

row,Variant,self-cleavage
1,C11U G47C,0.07
2,C11U G47A,0.09
3,C11U G47U,0.07
4,C11U G54C,0.8
5,C11U G54A,0.78
6,C11U G54U,0.79
7,A10U U18G,0.07
8,A10U U18C,0.05
9,A10U U18A,0.03
10,C11G G49A,0.05
11,C11G G49C,0.03
12,C11G G49U,0.05
13,C11U G42U,0.47
14,C11U G42A,0.93
15,C11U G42C,0.85
16,C11U C52A,0.83
17,C11U C52U,0.98
18,C11U C52G,0.81
19,C11A C15U,0.07
20,C11A C15A,0.12
21,C11A C15G,0.1
22,C11G C32U,0.04
23,C11G C32G,0.06
24,C11G C32A,0.04

row,Variant,self-cleavage
1,A10U U43G,0.59
2,A10U U43C,0.03
3,A10U U43A,0.79
4,C11G C26G,0.1
5,C11G C26A,0.03
6,C11G C26U,0.19
7,C11G G35C,0.05
8,C11G G35A,0.08
9,C11G G35U,0.06
10,C11U G49C,0.08
11,C11U G49A,0.09
12,C11U G49U,0.09
13,C11U G35A,0.65
14,C11U G35U,0.69
15,C11U G35C,0.18
16,C11U U24G,0.06
17,C11U U24A,0.06
18,C11U U24C,0.1
19,C11U C33U,0.51
20,C11U C33G,0.06
21,C11U C33A,0.07
22,C11U C21G,0.11
23,C11U C21U,0.91
24,C11U C21A,0.29

row,Variant,self-cleavage
1,A10U U24C,0.02
2,A10U U24A,0.03
3,A10U U24G,0.01
4,C11G G48U,0.03
5,C11G G48A,0.03
6,C11G G48C,0.03
7,C11A C33U,0.2
8,C11A C33G,0.04
9,C11A C33A,0.06
10,C11G G19C,0.03
11,C11G G19U,0.05
12,C11G G19A,0.08
13,C11G C21U,0.39
14,C11G C21G,0.04
15,C11G C21A,0.06
16,C11U C26G,0.08
17,C11U C26A,0.05
18,C11U C26U,0.6
19,A10U G51A,0.04
20,A10U G51C,0.02
21,A10U G51U,0.03
22,C11A U24C,0.06
23,C11A U24A,0.05
24,C11A U24G,0.07

row,Variant,self-cleavage
1,C11A U37G,0.81
2,C11A U37C,0.88
3,C11A U37A,0.48
4,C11U C20A,0.71
5,C11U C20U,0.78
6,C11U C20G,0.09
7,C11A C20A,0.62
8,C11A C20U,0.66
9,C11A C20G,0.06
10,C11G C20G,0.04
11,C11G C20A,0.4
12,C11G C20U,0.5
13,A10U U12A,0.05
14,A10U U12C,0.02
15,A10U U12G,0.02
16,C11U C25U,0.52
17,C11U C25G,0.05
18,C11U C25A,0.08
19,C11U G53C,0.07
20,C11U G53A,0.62
21,C11U G53U,0.14
22,C11A G54U,0.71
23,C11A G54C,0.66
24,C11A G54A,0.62

row,Variant,self-cleavage
1,C11A G35U,0.37
2,C11A G35A,0.4
3,C11A G35C,0.09
4,C11A G51A,0.17
5,C11A G51U,0.06
6,C11A G51C,0.04
7,C11A U12A,0.09
8,C11A U12C,0.14
9,C11A U12G,0.09
10,C11A G50U,0.77
11,C11A G50C,0.57
12,C11A G50A,0.3
13,C11A C31A,0.05
14,C11A C31U,0.09
15,C11A C31G,0.06
16,C11A G47A,0.07
17,C11A G47U,0.06
18,C11A G47C,0.05
19,C11U G30U,0.03
20,C11U G30C,0.05
21,C11U G30A,0.04
22,C11G U24C,0.04
23,C11G U24G,0.04
24,C11G U24A,0.04

row,Variant,self-cleavage
1,A10U U37C,0.05
2,A10U U37A,0.04
3,A10U U37G,0.04
4,C11U G34C,0.08
5,C11U G34U,0.19
6,C11U G34A,0.39
7,C11U U43A,0.62
8,C11G U37G,0.71
9,C11G U37C,0.69
10,C11G U37A,0.38
11,C11U G50C,0.72
12,C11U G50U,0.88
13,C11U G50A,0.44
14,C11U C31U,0.37
15,C11U C31G,0.06
16,C11U C31A,0.03
17,C11G,0.7
18,C11A,0.84
19,C11U,0.94
20,C11A C27U,0.08
21,C11A C27G,0.04
22,C11A C27A,0.12
23,C11U G23C,0.04
24,C11U G23A,0.1

row,Variant,self-cleavage
1,C11U G23U,0.05
2,C11U G48U,0.05
3,C11U G48C,0.06
4,C11U G48A,0.07
5,C11U C14U,0.17
6,C11U C14G,0.09
7,C11U C14A,0.07
8,C11U C27G,0.06
9,C11U C27A,0.14
10,C11U C27U,0.12
11,C11G G54U,0.36
12,C11G G54A,0.3
13,C11G G54C,0.32
14,A10U G53U,0.03
15,A10U G53C,0.02
16,A10U G53A,0.04
17,C11U U18C,0.71
18,C11U U18A,0.85
19,C11U U18G,0.7
20,C11A G45C,0.04
21,C11A G45U,0.06
22,C11A G45A,0.06
23,C11U G13U,0.04
24,C11U G13C,0.04

row,Variant,self-cleavage
1,C11U G13A,0.05
2,C11A G19A,0.11
3,C11A G19C,0.04
4,C11A G19U,0.06
5,C11G G53A,0.17
6,C11G G53C,0.04
7,C11G G53U,0.07
8,C11A C25U,0.18
9,C11A C25A,0.11
10,C11A C25G,0.05
11,C11G C15A,0.09
12,C11G C15U,0.08
13,C11G C15G,0.1
14,C11G G47U,0.04
15,C11G G47A,0.04
16,C11G G47C,0.04
17,C11G G44C,0.11
18,C11G G44U,0.09
19,C11G G44A,0.17
20,C11A C26U,0.21
21,C11A C26A,0.06
22,C11A C26G,0.06
23,C11A G22C,0.04
24,C11A G22U,0.07

row,Variant,self-cleavage
1,C11A G22A,0.24
2,C11A G23U,0.03
3,C11A G23A,0.07
4,C11A G23C,0.03
5,C11A G34A,0.16
6,C11A G34C,0.07
7,C11A G34U,0.11
8,C11U U37A,0.62
9,C11U U37G,0.94
10,C11U U37C,1.02
11,C11U C9A,0.26
12,C11U C9U,0.65
13,C11U C9G,0.36
14,C11A G30A,0.03
15,C11A G30U,0.03
16,C11A G30C,0.03
17,C11G C31G,0.04
18,C11G C31U,0.08
19,C11G C31A,0.03
20,C11G G42C,0.76
21,C11G G42A,0.75
22,C11G G42U,0.61
23,C11U C32G,0.08
24,C11U C32A,0.06

row,Variant,self-cleavage
1,C11U C32U,0.07
2,C11G G22C,0.04
3,C11G G22U,0.03
4,C11G G22A,0.07
5,C11A G53A,0.49
6,C11A G53C,0.04
7,C11A G53U,0.09
8,C11U U12A,0.6
9,C11U U12G,0.37
10,C11U U12C,0.47
11,C11G C25A,0.04
12,C11G C25U,0.18
13,C11G C25G,0.04
14,C11A C21U,0.71
15,C11A C21A,0.14
16,C11A C21G,0.07
17,C11G G23A,0.05
18,C11G G23U,0.04
19,C11G G23C,0.02
20,C11G G34C,0.05
21,C11G G34U,0.04
22,C11G G34A,0.07
23,C11A C14U,0.15
24,C11A C14A,0.07

row,Variant,self-cleavage
1,C11A C14G,0.1
2,C11G G45U,0.06
3,C11G G45C,0.04
4,C11G G45A,0.05
5,C11G G50A,0.11
6,C11G G50U,0.42
7,C11G G50C,0.15
8,C11A G48U,0.05
9,C11A G48A,0.05
10,C11A G48C,0.05
11,C11A U43C,0.1
12,C11A U43A,0.76
13,C11A U43G,0.56
14,A10U G54U,0.21
15,A10U G54C,0.04
16,A10U G54A,0.06
17,C11G U12A,0.15
18,C11G U12G,0.08
19,C11G U12C,0.08
20,A10U G50C,0.03
21,A10U G50U,0.04
22,A10U G50A,0.05
23,C11A G13C,0.03
24,C11A G13U,0.04

row,Variant,self-cleavage
1,C11A G13A,0.03
2,C11G C33U,0.06
3,C11G C33G,0.07
4,C11G C33A,0.04
5,C11A G44C,0.45
6,C11A G44U,0.08
7,C11A G44A,0.19
8,C11A C52G,0.74
9,C11A C52A,0.63
10,C11A C52U,0.9
11,C11U G51U,0.12
12,C11U G51C,0.05
13,C11U G51A,0.34
14,C11G G51C,0.03
15,C11G G51U,0.05
16,C11G G51A,0.07
17,C11U G45C,0.06
18,C11U G45A,0.09
19,C11U G45U,0.09
20,C11G C52G,0.22
21,C11G C52A,0.24
22,C11G C52U,0.73
